Experimental data as given in ChEMBL document CHEMBL3621160, “Pseudosaccharin amines as potent and selective KV1.5 blockers” (Bioorg Med Chem Lett, 2015).

Tests used:
[1] = biological target: Phosphodiesterase 4 (Homo sapiens) (UniProt P27815+Q08499+Q07343+Q08493); experiment: Inhibition of human PDE4 at 10 uM relative to control; format: protein assay
Summary of the method: (§1)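 Screening panel of over 37 receptors and enzymes relevant to cardiovascular effects or toxicity. Each target was tested at a single concentration of 10 µM, with % activity reported.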

hERG (KCNH2) = hERG (KCNH2) (Homo sapiens, UniProt Q12809); experiment: Inhibition of human ERG at 10 uM relative to control; summary of the method: as §1
[2] = biological target: Acetylcholinesterase (Homo sapiens) (UniProt P22303); experiment: Inhibition of human acetylcholinesterase at 10 uM relative to control
[3] = biological target: Estrogen receptor (Homo sapiens) (UniProt P03372); experiment: Inhibition of human ER-alpha at 10 uM relative to control; summary of the method: as §1
Oryctolagus cuniculus [4] = organism: Oryctolagus cuniculus; experiment: Toxicity in rabbit assessed as increase in gastrointestinal motility; format: organism-based; details: in vivo
Rattus norvegicus [5] = organism: Rattus norvegicus; experiment: Inhibition of rat GABAA central-type benzodiazepine receptor at 10 uM relative to control
Summary of the method: (§2)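 Single-concentration screen at 10 µM across a panel of over 37 receptors and enzymes linked to cardiovascular effects or toxicity. Read-out is percent activity.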

[6] = biological target: D(1A) dopamine receptor (Homo sapiens) (UniProt P21728); experiment: Inhibition of human dopamine D1 receptor at 10 uM relative to control; summary of the method: as §1
Oryctolagus cuniculus [7] = organism: Oryctolagus cuniculus; experiment: Induction of […] effective refractory period prolongation in rabbit; format: functional
Summary of the method: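 Rabbits were dosed at 0.3, 1.0 and 3.0 mg/Kg. Effective refractory period was measured in atrium and ventricle, and blood pressure was recorded. The plasma concentration giving 20% atrial ERP prolongation (EC20) was calculated.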

MAO-A = MAO-A (Homo sapiens, UniProt P21397); experiment: Inhibition of human MAOA at 10 uM relative to control; summary of the method: as §1
[8] = biological target: 5-hydroxytryptamine receptor 4 (Cavia porcellus) (UniProt O70528); experiment: Inhibition of guinea pig 5-HT4 receptor at 10 uM relative to control; summary of the method: as §1
[9] = biological target: Carnitine O-palmitoyltransferase 1, liver isoform (Rattus norvegicus) (UniProt P32198); experiment: Inhibition of rat carnitine palmitoyltransferase-1 at 10 uM relative to control; summary of the method: as §1
[10] = biological target: Adenosine receptor A2a (Homo sapiens) (UniProt P29274); experiment: Inhibition of human adenosine A2A receptor at 10 uM relative to control; summary of the method: as §1
[11] = biological target: Glucocorticoid receptor (Rattus norvegicus) (UniProt P06536); experiment: Inhibition of rat glucocorticoid receptor at 10 uM relative to control; summary of the method: as §1
[12] = biological target: 5-hydroxytryptamine receptor 2B (Homo sapiens) (UniProt P41595); experiment: Inhibition of human 5HT-2B receptor at 10 uM relative to control; summary of the method: as §1
[13] = biological target: Sodium-dependent serotonin transporter (Homo sapiens) (UniProt P31645); experiment: Inhibition of human SERT at 10 uM relative to control; summary of the method: as §1
[14] = biological target: D(2) dopamine receptor (Homo sapiens) (UniProt P14416); experiment: Inhibition of human dopamine D2S receptor at 10 uM relative to control; summary of the method: as §1
[15] = Metabolic stability in human liver microsomes assessed as compound remaining at 3 uM after 10 mins; format: ADME; details: read-out: Stability
Summary of the method: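 Parent compound at 3 µM was incubated 10 min in human, rat or mouse liver microsomes with appropriate co-factors. Read-out is percent of parent remaining.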

Rattus norvegicus [16] = organism: Rattus norvegicus; experiment: Inhibition of rat muscarinic acetylcholine receptor at 10 uM relative to control; summary of the method: as §2
[17] = biological target: Mu-type opioid receptor (Homo sapiens) (UniProt P35372); experiment: Inhibition of human mu opioid receptor at 10 uM relative to control; summary of the method: as §1
Homo sapiens = organism: Homo sapiens; experiment: Inhibition of calcium channel (unknown origin) at 10 uM relative to control
Summary of the method: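 Calcium (ICa) and sodium (INa) currents were measured as percent inhibition at a single concentration of 10 µM. Values are means of 2-4 experiments.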

[18] = biological target: Neuropeptide Y receptor type 1 (Homo sapiens) (UniProt P25929); experiment: Inhibition of human NPY1-R at 10 uM relative to control; summary of the method: as §1
[19] = biological target: Cannabinoid receptor 1 (Homo sapiens) (UniProt P21554); experiment: Inhibition of human CB1 receptor at 10 uM relative to control; summary of the method: as §1
[20] = biological target: Adenosine receptor A3 (Homo sapiens) (UniProt P0DMS8); experiment: Inhibition of human adenosine A3 receptor at 10 uM relative to control; summary of the method: as §2
[21] = biological target: Mineralocorticoid receptor (Rattus norvegicus) (UniProt P22199); experiment: Inhibition of rat aldosterone receptor at 10 uM relative to control; summary of the method: as §1
[22] = biological target: Melanocyte-stimulating hormone receptor (Homo sapiens) (UniProt Q01726); experiment: Inhibition of human MC1 receptor at 10 uM relative to control; summary of the method: as §1
[23] = biological target: B1 bradykinin receptor (Homo sapiens) (UniProt P46663); experiment: Inhibition of human bradykinin B1 receptor at 10 uM relative to control; summary of the method: as §1
[24] = biological target: Calcitonin receptor (Homo sapiens) (UniProt P30988); experiment: Inhibition of human calcitonin receptor at 10 uM relative to control; summary of the method: as §1

Chain of MAO-A (P21397 whole entry): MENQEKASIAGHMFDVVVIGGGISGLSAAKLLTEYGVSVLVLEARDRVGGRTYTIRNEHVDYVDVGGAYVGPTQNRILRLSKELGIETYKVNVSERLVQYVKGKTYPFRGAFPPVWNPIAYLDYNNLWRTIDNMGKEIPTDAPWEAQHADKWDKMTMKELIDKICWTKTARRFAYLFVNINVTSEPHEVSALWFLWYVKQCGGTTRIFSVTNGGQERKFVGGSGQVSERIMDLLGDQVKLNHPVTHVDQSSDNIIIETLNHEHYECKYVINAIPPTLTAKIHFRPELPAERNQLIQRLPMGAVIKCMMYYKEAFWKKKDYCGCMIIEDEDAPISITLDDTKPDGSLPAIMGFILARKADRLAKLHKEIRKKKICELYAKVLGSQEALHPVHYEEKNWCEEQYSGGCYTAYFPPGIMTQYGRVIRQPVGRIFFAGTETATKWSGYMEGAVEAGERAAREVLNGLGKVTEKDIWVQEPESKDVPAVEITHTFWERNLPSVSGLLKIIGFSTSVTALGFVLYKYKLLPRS
Chain of Sodium-dependent serotonin transporter (Homo sapiens) (P31645 whole entry, looked up): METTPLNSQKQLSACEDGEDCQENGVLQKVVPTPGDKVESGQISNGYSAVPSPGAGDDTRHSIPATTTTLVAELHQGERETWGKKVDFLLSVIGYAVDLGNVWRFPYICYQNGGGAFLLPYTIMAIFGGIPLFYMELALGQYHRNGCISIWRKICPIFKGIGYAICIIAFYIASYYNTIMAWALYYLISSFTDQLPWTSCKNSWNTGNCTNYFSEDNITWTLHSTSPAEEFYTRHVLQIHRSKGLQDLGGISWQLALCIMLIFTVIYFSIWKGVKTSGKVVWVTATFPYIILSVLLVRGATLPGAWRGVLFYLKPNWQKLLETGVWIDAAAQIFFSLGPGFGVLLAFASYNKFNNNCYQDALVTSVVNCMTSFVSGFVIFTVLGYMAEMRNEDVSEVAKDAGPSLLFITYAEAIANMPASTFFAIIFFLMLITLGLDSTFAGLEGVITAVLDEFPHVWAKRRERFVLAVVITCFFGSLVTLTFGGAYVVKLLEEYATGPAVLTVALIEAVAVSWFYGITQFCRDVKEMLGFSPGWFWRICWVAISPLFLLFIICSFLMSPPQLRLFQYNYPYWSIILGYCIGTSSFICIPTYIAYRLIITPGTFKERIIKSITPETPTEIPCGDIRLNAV
Chain of hERG (KCNH2) (Q12809 whole entry): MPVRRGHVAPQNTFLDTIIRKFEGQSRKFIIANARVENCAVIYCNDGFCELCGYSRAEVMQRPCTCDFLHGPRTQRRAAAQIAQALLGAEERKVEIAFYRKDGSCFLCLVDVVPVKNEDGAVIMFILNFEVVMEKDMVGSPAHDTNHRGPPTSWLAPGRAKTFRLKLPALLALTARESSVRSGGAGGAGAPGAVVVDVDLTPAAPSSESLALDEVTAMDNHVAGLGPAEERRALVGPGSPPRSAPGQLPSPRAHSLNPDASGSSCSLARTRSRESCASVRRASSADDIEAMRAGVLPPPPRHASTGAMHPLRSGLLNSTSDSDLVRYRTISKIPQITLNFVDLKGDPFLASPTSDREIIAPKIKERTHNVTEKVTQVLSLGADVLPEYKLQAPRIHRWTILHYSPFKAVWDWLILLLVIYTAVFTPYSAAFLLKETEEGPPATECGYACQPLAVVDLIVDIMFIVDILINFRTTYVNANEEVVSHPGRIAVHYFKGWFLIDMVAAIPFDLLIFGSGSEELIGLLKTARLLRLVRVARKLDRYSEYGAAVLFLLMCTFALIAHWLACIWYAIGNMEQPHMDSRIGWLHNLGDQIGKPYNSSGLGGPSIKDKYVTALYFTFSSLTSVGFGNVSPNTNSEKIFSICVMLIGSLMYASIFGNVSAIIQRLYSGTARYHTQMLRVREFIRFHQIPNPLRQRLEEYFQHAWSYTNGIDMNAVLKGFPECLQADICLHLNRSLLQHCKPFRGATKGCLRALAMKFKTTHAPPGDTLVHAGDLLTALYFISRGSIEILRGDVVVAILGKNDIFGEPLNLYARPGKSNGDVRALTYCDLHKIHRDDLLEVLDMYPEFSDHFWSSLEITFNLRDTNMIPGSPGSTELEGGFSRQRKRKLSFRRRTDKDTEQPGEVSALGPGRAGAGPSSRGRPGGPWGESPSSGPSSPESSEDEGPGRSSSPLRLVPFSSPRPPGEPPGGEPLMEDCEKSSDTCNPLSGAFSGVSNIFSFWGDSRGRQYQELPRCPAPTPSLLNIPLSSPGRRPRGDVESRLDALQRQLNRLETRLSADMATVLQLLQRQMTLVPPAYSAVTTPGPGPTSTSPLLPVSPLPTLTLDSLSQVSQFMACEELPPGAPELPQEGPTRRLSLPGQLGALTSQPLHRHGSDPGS
Chain of Carnitine O-palmitoyltransferase 1, liver isoform (Rattus norvegicus) (P32198 whole entry, canonical isoform): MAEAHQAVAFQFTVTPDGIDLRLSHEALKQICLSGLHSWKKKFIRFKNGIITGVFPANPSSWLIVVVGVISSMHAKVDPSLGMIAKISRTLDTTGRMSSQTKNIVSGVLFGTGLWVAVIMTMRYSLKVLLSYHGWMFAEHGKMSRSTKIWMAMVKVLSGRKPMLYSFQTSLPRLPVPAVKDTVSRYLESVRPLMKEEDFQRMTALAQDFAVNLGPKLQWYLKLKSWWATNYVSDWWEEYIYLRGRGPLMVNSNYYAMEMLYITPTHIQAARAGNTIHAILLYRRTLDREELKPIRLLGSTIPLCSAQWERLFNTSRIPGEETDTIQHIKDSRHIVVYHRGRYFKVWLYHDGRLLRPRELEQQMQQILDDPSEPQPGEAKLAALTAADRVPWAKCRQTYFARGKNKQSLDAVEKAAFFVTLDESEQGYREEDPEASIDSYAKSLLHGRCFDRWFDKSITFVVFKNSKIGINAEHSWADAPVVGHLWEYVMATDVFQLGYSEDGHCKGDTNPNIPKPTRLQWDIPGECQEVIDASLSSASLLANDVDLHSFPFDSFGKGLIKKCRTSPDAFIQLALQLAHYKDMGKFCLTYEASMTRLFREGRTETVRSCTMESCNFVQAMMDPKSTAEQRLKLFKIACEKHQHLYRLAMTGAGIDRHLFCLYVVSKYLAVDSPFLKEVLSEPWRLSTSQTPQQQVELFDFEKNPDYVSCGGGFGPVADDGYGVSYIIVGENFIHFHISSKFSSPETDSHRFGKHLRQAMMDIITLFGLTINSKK
Chain of D(2) dopamine receptor (Homo sapiens) (P14416 whole entry): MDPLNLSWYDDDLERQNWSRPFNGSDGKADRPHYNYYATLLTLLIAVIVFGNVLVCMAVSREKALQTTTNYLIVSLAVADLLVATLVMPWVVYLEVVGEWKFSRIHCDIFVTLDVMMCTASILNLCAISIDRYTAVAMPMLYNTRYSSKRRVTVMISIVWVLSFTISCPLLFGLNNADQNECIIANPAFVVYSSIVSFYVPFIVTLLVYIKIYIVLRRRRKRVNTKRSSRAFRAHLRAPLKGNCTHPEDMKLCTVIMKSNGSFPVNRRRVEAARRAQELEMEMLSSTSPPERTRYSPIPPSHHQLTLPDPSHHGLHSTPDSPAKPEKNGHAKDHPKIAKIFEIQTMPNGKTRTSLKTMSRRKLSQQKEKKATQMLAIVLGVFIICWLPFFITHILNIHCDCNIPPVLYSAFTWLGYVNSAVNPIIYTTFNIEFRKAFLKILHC
Chain of Adenosine receptor A2a (Homo sapiens) (P29274 whole entry): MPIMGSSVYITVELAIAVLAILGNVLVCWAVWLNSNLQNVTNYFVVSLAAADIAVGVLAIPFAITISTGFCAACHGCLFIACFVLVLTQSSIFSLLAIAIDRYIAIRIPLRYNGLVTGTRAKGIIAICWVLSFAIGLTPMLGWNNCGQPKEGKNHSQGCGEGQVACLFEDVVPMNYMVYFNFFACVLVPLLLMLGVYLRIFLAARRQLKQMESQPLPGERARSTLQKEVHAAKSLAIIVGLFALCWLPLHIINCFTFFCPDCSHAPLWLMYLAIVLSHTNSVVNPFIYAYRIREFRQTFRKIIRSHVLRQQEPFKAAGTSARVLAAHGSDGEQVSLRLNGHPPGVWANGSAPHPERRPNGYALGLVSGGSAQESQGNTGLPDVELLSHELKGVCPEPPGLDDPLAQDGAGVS
Chain of Estrogen receptor (Homo sapiens) (P03372 whole entry): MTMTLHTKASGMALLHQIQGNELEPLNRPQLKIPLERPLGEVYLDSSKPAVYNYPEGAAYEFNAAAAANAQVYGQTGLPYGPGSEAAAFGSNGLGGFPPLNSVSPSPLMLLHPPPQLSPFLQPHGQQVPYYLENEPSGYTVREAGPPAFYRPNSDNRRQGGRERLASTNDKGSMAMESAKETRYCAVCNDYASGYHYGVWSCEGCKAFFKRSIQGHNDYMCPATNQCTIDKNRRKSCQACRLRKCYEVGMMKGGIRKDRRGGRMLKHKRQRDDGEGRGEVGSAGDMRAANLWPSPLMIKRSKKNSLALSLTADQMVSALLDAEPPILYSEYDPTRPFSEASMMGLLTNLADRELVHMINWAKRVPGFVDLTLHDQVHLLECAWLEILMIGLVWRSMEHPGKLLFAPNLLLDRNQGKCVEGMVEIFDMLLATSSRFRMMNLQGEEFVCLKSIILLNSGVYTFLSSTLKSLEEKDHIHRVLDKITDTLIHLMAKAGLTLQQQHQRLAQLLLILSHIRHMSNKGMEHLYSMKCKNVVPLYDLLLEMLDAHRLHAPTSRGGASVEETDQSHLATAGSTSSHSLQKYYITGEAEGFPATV
Chain of 5-hydroxytryptamine receptor 4 (Cavia porcellus) (O70528 whole entry, canonical isoform): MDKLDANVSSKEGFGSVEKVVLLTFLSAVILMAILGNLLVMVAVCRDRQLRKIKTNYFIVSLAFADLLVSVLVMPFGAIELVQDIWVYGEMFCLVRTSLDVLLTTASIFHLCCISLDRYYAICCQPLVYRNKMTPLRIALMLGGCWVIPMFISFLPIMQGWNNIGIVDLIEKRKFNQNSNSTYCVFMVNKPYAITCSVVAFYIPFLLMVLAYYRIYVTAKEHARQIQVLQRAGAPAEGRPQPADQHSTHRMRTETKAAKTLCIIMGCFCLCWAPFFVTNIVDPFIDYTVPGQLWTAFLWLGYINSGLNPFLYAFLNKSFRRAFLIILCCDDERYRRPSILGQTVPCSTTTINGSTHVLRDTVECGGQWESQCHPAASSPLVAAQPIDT

COc1cccc2c1C(NC[C@]1(c3ccccc3)CC[C@H](O)CC1)=NS2(=O)=O
inhibition [1]: 26%
inhibition at 10 µM (hERG (KCNH2)): 54%
inhibition [2]: 53%
inhibition [3]: -1%
Activity (Oryctolagus cuniculus [4]): Toxic
inhibition (Rattus norvegicus [5]): 29%
inhibition [6]: 0%
EC20 (Oryctolagus cuniculus [7]): 600 nM
inhibition at 10 µM (MAO-A): 3%
inhibition [8]: 5%
inhibition [9]: 4%
inhibition [10]: -5%
inhibition [11]: 14%
inhibition [12]: 2%
inhibition [13]: 10%
inhibition [14]: 4%
remaining at 10 min, 3 µM [15]: 90%
inhibition (Rattus norvegicus [16]): 24%
inhibition [17]: 0%
inhibition (Homo sapiens): 14%

COc1cccc2c1C(NC[C@]1(c3ccccc3)CC[C@H](NC(=O)OC(C)C)CC1)=NS2(=O)=O
inhibition [1]: 25%
inhibition at 10 µM (hERG (KCNH2)): 68%
inhibition [2]: 55%
inhibition [18]: 8%
inhibition [19]: -8%
inhibition [3]: 4%
inhibition (Rattus norvegicus [5]): 2%
inhibition [6]: 3%
inhibition [20]: 64%
inhibition [21]: 16%
EC20 (Oryctolagus cuniculus [7]): <700 nM
inhibition [22]: -6%
inhibition at 10 µM (MAO-A): 10%
inhibition [23]: -4%
inhibition [8]: 25%
inhibition [9]: 0%
inhibition [10]: 23%
inhibition [11]: 17%
inhibition [12]: 27%
inhibition [13]: -6%
inhibition [14]: -2%
remaining at 10 min, 3 µM [15]: 85%
inhibition (Rattus norvegicus [16]): 15%
inhibition [17]: 31%
inhibition (Homo sapiens): 41%
inhibition [24]: 4%
